For orientation: inhibition means the share of the control response that was lost under treatment. As usually defined, the IC50 is the point on the concentration scale where inhibition reaches its midpoint.

The nature of data set [1]: Cytotoxicity against human U937 cells assessed as cell viability at 20 uM relative to control. Type of data set: cell-based, U-937. The note with it: read-out: Activity.
The subject of data set [2] is U-937. In words: Antiinflammatory activity in human U937 cells assessed as inhibition of PMA/LPS-stimulated IL-6 production at 20 uM after 24 hrs by ELISA. The data set is classed as functional, cell-based. Background: An ELISA detects its analyte on a solid surface through an enzyme-linked reagent.
In data set [3] the test system is U-937. In words: Antiinflammatory activity in human U937 cells assessed as inhibition of PMA/LPS-stimulated TNFalpha production at 20 uM after 24 hrs by ELISA relative to control. Conditions: U-937, 24 h. The data set is classed as functional. In a few lines: (§1)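 TNF-α from U937 cells was quantified by ELISA. Percent inhibition was read at 20 μM, and IC50 (μM) was reported as mean ± error.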

The test system of data set [4] is Mus musculus. The experiment in a line: Antiinflammatory activity in BALB/c mouse assessed as inhibition of LPS-induced IL6 production at 100 mg/kg, administered for 3 days followed by LPS stimulation by ELISA. The data set is classed as functional, organism-based. In a few lines: (§2)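 BALB/c mice were pre-treated with 100 mg/kg test compound for three consecutive days, then challenged with LPS at 10 mg/kg IP. Serum TNF-α and IL-6 were measured by ELISA and compared with LPS-only and vehicle control groups. Values are mean ± S.E.M., n = 5.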

The test system of data set [5] is Mus musculus. In words: Antiinflammatory activity in BALB/c mouse assessed as inhibition of LPS-induced TNFalpha production at 100 mg/kg, administered for 3 days followed by LPS stimulation by ELISA. Type of data set: functional, organism-based. In a few lines: as §2
Data set [6] relates to U-937. The experiment in a line: Antiinflammatory activity in human U937 cells assessed as inhibition of PMA/LPS-stimulated TNFalpha production after 24 hrs by ELISA. Type of data set: functional, cell-based. Conditions: U-937, 24 h. In a few lines:
as §1

The subject of data set [7] is U-937. The experiment in a line: Antiinflammatory activity in human U937 cells assessed as inhibition of PMA/LPS-stimulated TNFalpha production at 1 uM after 24 hrs by ELISA relative to control. Conditions: U-937, 24 h. The data set is classed as functional.

Active and inactive are the calls of the source. The rule behind the calls is not given here.

Consider `COC(=O)C1=C(OC)C(=O)OC1C1=C(Cl)c2cc(C)c(C)cc2OC1` (configuration not stated), for which, in data set [1], the viability at 20 µM came out at 90.7%. For the same compound, in data set [2], the inhibition result is “inactive”. Also, the inhibition at 20 µM in data set [3] was determined as 49.7%.

Turning to `CCOC(=O)C1=C(OCC)C(=O)OC1c1c(Cl)c2cc(C)ccc2oc1=O` (configuration not stated), the viability at 20 µM in data set [1] stood at 79.8%. Also, the inhibition entry in data set [2] is “inactive”. In addition, in data set [3], the inhibition at 20 µM turned out to be 32.3%.

For `COC(=O)C1=C(OC)C(=O)OC1C1=C(Cl)c2c(ccc(C)c2C)OC1` (configuration not stated), the viability at 20 µM in data set [1] was determined as 92.1%. Also, the inhibition result in data set [4] and in data set [5] was “Active” each time. The IC50 in data set [6] is 0.142 µM. For the same compound, the inhibition entry in data set [2] is “inactive”. Besides, the inhibition at 20 µM in data set [3] was 70.4%.

Consider `COC(=O)C1=C(OC)C(=O)OC1c1c(Cl)c2cc(Cl)ccc2oc1=O` (configuration not stated), for which the viability at 20 µM in data set [1] was 93.1%. Further, the half-maximal inhibitory concentration (IC50) in data set [6] worked out at 6.24 µM. The inhibition entry in data set [2] was “inactive”. Besides, the inhibition at 20 µM in data set [3] turned out to be 75%.

For `CCOC(=O)C1=C(OCC)C(=O)OC1C1=C(Cl)c2c(ccc(C)c2C)OC1` (configuration not stated), the viability at 20 µM in data set [1] came to 85.2%. Besides, the inhibition result in data set [2] was “inactive”. Besides, the inhibition at 20 µM in data set [3] was 29.7%.

For the compound `COC(=O)C1=C(OC)C(=O)OC1c1c(Cl)c2cc(C)cc(C)c2oc1=O` (configuration not stated), in data set [1], the viability at 20 µM was 86.1%. The inhibition result in data set [2] is “inactive”. Also, the inhibition at 20 µM in data set [3] was found to be 44.9%.

In the case of `CCOC(=O)C1=C(OCC)C(=O)OC1C1=C(Cl)c2cc(C)c(C)cc2OC1` (configuration not stated), the viability at 20 µM in data set [1] turned out to be 93.4%. Also, in data set [6], the IC50 stood at 11.2 µM. Besides, the inhibition result in data set [2] is “inactive”. The inhibition at 20 µM in data set [3] is 96.1%.

As for `CCOC(=O)C1=C(OCC)C(=O)OC1c1c(Cl)c2cc(C)cc(C)c2oc1=O` (configuration not stated), in data set [1], the viability at 20 µM worked out at 96.8%. In data set [6], the half-inhibitory concentration (IC50) is 1.11 µM. In data set [2], the inhibition result was “inactive”. Also, in data set [3], the inhibition at 20 µM is 80.2%.

On to `CCOC(=O)C1=C(OCC)C(=O)OC1c1c(Cl)c2cc(Br)ccc2oc1=O` (configuration not stated), for which, in data set [1], the viability at 20 µM was 83%. Also, in data set [6], the half-inhibitory concentration (IC50) is 0.047 µM. Also, the inhibition entry in data set [2] is “inactive”. The inhibition at 20 µM in data set [3] came out at 91%.

For the compound `COC(=O)C1=C(OC)C(=O)OC1c1c(Cl)c2cc(-c3ccccc3)ccc2oc1=O` (configuration not stated), the viability at 20 µM in data set [1] came to 82.3%. Further, in data set [2], the inhibition result is “inactive”. Moreover, the inhibition at 20 µM in data set [3] amounted to 44.2%.

Turning to `CCOC(=O)C1=C(OCC)C(=O)OC1C1=C(Cl)c2ccc(C)c(C)c2OC1` (configuration not stated), the viability at 20 µM in data set [1] stood at 89.9%. Moreover, the inhibition result in data set [2] is “inactive”. Also, in data set [3], the inhibition at 20 µM stood at 23.3%.

For `CCOC(=O)C1=C(OCC)C(=O)OC1C1=C(Cl)c2ccc3ccccc3c2OC1` (configuration not stated), the viability at 20 µM in data set [1] was determined as 83.6%. Besides, in data set [2], the inhibition entry was “inactive”. In addition, the inhibition at 20 µM in data set [3] was determined as 4.1%.

With `CCOC(=O)C1=C(OCC)C(=O)OC1C1=C(Cl)c2cc(Br)ccc2OC1` (configuration not stated), in data set [1], the viability at 20 µM turned out to be 87.2%. Besides, in data set [6], the concentration for half-maximal inhibition (IC50) amounted to 3.26 µM. Moreover, the inhibition result in data set [2] was “inactive”. Also, the inhibition at 20 µM in data set [3] stood at 73.3%.

On to `C[C@]12C=CC(=O)C=C1CC[C@@H]1[C@@H]2[C@@H](O)C[C@@]2(C)[C@H]1CC[C@]2(O)C(=O)CO` [PREDNISOLONE], for which the IC50 in data set [6] was 0.033 µM. Besides, in data set [7], the inhibition at 1 µM was 98%.

Consider `COC(=O)C1=C(OC)C(=O)OC1C1=C(Cl)c2cc(C)ccc2OC1` (configuration not stated), for which, in data set [1], the viability at 20 µM stood at 88.5%. In addition, the inhibition entry in data set [2] was “inactive”. Moreover, in data set [3], the inhibition at 20 µM worked out at 35.6%.

As to `COC(=O)C1=C(OC)C(=O)OC1C1=C(Cl)c2ccccc2OC1` (configuration not stated), the viability at 20 µM in data set [1] was 88.1%. In addition, in data set [6], the half-inhibitory concentration (IC50) is 18.7 µM. Moreover, the inhibition result in data set [2] is “inactive”. In addition, in data set [3], the inhibition at 20 µM stood at 95.5%.

For the compound `CCOC(=O)C1=C(OCC)C(=O)OC1C1=C(Cl)c2cc(Cl)ccc2OC1` (configuration not stated), the viability at 20 µM in data set [1] is 79.4%. Further, the half-maximal inhibitory concentration (IC50) in data set [6] is 10.6 µM. For the same compound, the inhibition result in data set [2] was “inactive”. For the same compound, in data set [3], the inhibition at 20 µM turned out to be 75.9%.

As to `CCOC(=O)C1=C(OCC)C(=O)OC1c1c(Cl)c2cc(Cl)ccc2oc1=O` (configuration not stated), the viability at 20 µM in data set [1] was 90.7%. Besides, the inhibition entry in data set [4] and in data set [5] was “Active” each time. Besides, the half-inhibitory concentration (IC50) in data set [6] is 0.423 µM. In addition, the inhibition result in data set [2] is “inactive”. Further, the inhibition at 20 µM in data set [3] worked out at 97.1%.

On to `CCOC(=O)C1=C(OCC)C(=O)OC1c1c(Cl)c2cc(C)c(C)cc2oc1=O` (configuration not stated), for which the viability at 20 µM in data set [1] came to 79%. Further, the inhibition result in data set [2] is “inactive”. For the same compound, the inhibition at 20 µM in data set [3] came to 26.8%.

Consider `COC(=O)C1=C(OC)C(=O)OC1c1c(Cl)c2cc(C)c(C)cc2oc1=O` (configuration not stated), for which the viability at 20 µM in data set [1] came out at 75.9%. Further, the inhibition entry in data set [2] is “inactive”. In addition, in data set [3], the inhibition at 20 µM came to 34.9%.

For the compound `COC(=O)C1=C(OC)C(=O)OC1c1c(Cl)c2ccccc2oc1=O` (configuration not stated), in data set [1], the viability at 20 µM is 78.3%. In data set [2], the inhibition entry is “inactive”. Moreover, in data set [3], the inhibition at 20 µM worked out at 27.1%.

In the case of `COC(=O)C1=C(OC)C(=O)OC1C1=C(Cl)c2ccc(C)c(C)c2OC1` (configuration not stated), in data set [1], the viability at 20 µM turned out to be 93.8%. Further, the inhibition result in data set [2] was “inactive”. The inhibition at 20 µM in data set [3] is 45.7%.

Consider `CCOC(=O)C1=C(OCC)C(=O)OC1c1c(Cl)c2cc(-c3ccccc3)ccc2oc1=O` (configuration not stated), for which the viability at 20 µM in data set [1] was 83.1%. Besides, the inhibition result in data set [2] was “inactive”. Besides, the inhibition at 20 µM in data set [3] is 20%.

Take `COC(=O)C1=C(OC)C(=O)OC1C1=C(Cl)c2cc(Cl)ccc2OC1` (configuration not stated): the viability at 20 µM in data set [1] was found to be 84.6%. For the same compound, the inhibition entry in data set [2] is “inactive”. For the same compound, the inhibition at 20 µM in data set [3] came to 19.4%.

On to `CCOC(=O)C1=C(OCC)C(=O)OC1C1=C(Cl)c2ccccc2OC1` (configuration not stated), for which, in data set [1], the viability at 20 µM came to 88.9%. Moreover, the inhibition result in data set [2] was “inactive”. Moreover, in data set [3], the inhibition at 20 µM was determined as 50.6%.

Turning to `COC(=O)C1=C(OC)C(=O)OC1c1c(Cl)c2cc(C)ccc2oc1=O` (configuration not stated), the viability at 20 µM in data set [1] came out at 84.3%. Further, in data set [2], the inhibition entry is “inactive”. Further, the inhibition at 20 µM in data set [3] was 14.8%.

With `COC(=O)C1=C(OC)C(=O)OC1C1=C(Cl)c2cc(Br)ccc2OC1` (configuration not stated), in data set [1], the viability at 20 µM was 94.3%. In addition, the concentration for half-maximal inhibition (IC50) in data set [6] was determined as 13 µM. Also, the inhibition entry in data set [2] was “inactive”. Further, in data set [3], the inhibition at 20 µM came to 80.2%.

Take `CCOC(=O)C1=C(OCC)C(=O)OC1C1=C(Cl)c2cc(C)ccc2OC1` (configuration not stated): the viability at 20 µM in data set [1] was 81.6%. For the same compound, the inhibition entry in data set [2] is “inactive”. For the same compound, the inhibition at 20 µM in data set [3] came to 6.4%.

For `CCOC(=O)C1=C(OCC)C(=O)OC1c1c(Cl)c2ccccc2oc1=O` (configuration not stated), the viability at 20 µM in data set [1] stood at 75.9%. Besides, the inhibition result in data set [2] was “inactive”. Besides, the inhibition at 20 µM in data set [3] was 40.7%.

For `COC(=O)C1=C(OC)C(=O)OC1C1=C(Cl)c2ccc3ccccc3c2OC1` (configuration not stated), in data set [1], the viability at 20 µM was 80.2%. Further, the inhibition result in data set [2] is “inactive”. Besides, the inhibition at 20 µM in data set [3] was found to be 29.1%.

Turning to `COC(=O)C1=C(OC)C(=O)OC1c1c(Cl)c2cc(Br)ccc2oc1=O` (configuration not stated), the viability at 20 µM in data set [1] is 85.3%. In addition, in data set [6], the IC50 is 0.07 µM. Further, in data set [2], the inhibition result is “inactive”. For the same compound, the inhibition at 20 µM in data set [3] amounted to 76.9%.

These data come from ChEMBL document CHEMBL4622947, “Synthesis and anti-inflammatory activity of 2-oxo-2H-chromenyl and 2H-chromenyl-5-oxo-2,5-dihydrofuran-3-carboxylates” (Bioorg Med Chem Lett, 2020).
